In ChEMBL document CHEMBL3861960, “Leoligin, the Major Lignan from Edelweiss (Leontopodium nivale subsp. alpinum), Promotes Cholesterol Efflux from THP-1 Macrophages” (J Nat Prod, 2016):

Assays:
Assay type in all cases: functional
THP-1 [1] = test: Effect on ATP13A3 protein expression in human THP1 cells at 10 uM after 24 hrs by proteome analysis relative to control
Summary of the method: (§1)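 PMA-differentiated THP-1 macrophages given 10 μM compound or DMSO for 24 h, then lysed in TRIzol. Proteins reduced with DTT, alkylated with iodoacetamide, digested with trypsin (1:50 w/w) for 16 h at 30 °C. Biological replicates pooled, analysed by LC-MS/MS on an Orbitrap Velos Pro with a 4 h gradient, FDR ≤0.05. Only unique peptides used; log2 peptide ratios averaged per protein and tested by one-sample t test versus vehicle.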

THP-1 [2] = test: Effect on DYNLL2 protein expression in human THP1 cells at 10 uM after 24 hrs by proteome analysis relative to control; summary of the method: as §1
THP-1 [3] = test: Effect on TOMM20 protein expression in human THP1 cells at 10 uM after 24 hrs by proteome analysis relative to control; summary of the method: as §1
THP-1 [4] = test: Effect on CELSR3 protein expression in human THP1 cells at 10 uM after 24 hrs by proteome analysis relative to control; summary of the method: as §1
THP-1 [5] = test: Effect on NBEA protein expression in human THP1 cells at 10 uM after 24 hrs by proteome analysis relative to control; summary of the method: as §1
THP-1 [6] = test: Effect on ART4 protein expression in human THP1 cells at 10 uM after 24 hrs by proteome analysis relative to control; summary of the method: as §1
THP-1 [7] = test: Effect on DBI protein expression in human THP1 cells at 10 uM after 24 hrs by proteome analysis relative to control; summary of the method: as §1
THP-1 [8] = test: Effect on CYP1B1 protein expression in human THP1 cells at 10 uM after 24 hrs by proteome analysis relative to control; summary of the method: as §1
THP-1 [9] = test: Effect on SPCS1 protein expression in human THP1 cells at 10 uM after 24 hrs by proteome analysis relative to control; summary of the method: as §1
THP-1 [10] = test: Effect on TUSC2 protein expression in human THP1 cells at 10 uM after 24 hrs by proteome analysis relative to control; summary of the method: as §1
THP-1 [11] = test: Effect on PLAUR protein expression in human THP1 cells at 10 uM after 24 hrs by proteome analysis relative to control; summary of the method: as §1
THP-1 [12] = test: Effect on TUBA1A protein expression in human THP1 cells at 10 uM after 24 hrs by proteome analysis relative to control; summary of the method: as §1
THP-1 [13] = test: Effect on CDK12 protein expression in human THP1 cells at 10 uM after 24 hrs by proteome analysis relative to control; summary of the method: as §1
THP-1 [14] = test: Effect on COMMD1 protein expression in human THP1 cells at 10 uM after 24 hrs by proteome analysis relative to control; summary of the method: as §1
THP-1 [15] = test: Effect on BHLHA15 protein expression in human THP1 cells at 10 uM after 24 hrs by proteome analysis relative to control; summary of the method: as §1
THP-1 [16] = test: Effect on TARBP1 protein expression in human THP1 cells at 10 uM after 24 hrs by proteome analysis relative to control; summary of the method: as §1
THP-1 [17] = test: Effect on DNHD1 protein expression in human THP1 cells at 10 uM after 24 hrs by proteome analysis relative to control; summary of the method: as §1
THP-1 [18] = test: Effect on SDE2 protein expression in human THP1 cells at 10 uM after 24 hrs by proteome analysis relative to control; summary of the method: as §1
THP-1 [19] = test: Effect on P4HTM protein expression in human THP1 cells at 10 uM after 24 hrs by proteome analysis relative to control; summary of the method: as §1
THP-1 [20] = test: Effect on HIST2H2AC protein expression in human THP1 cells at 10 uM after 24 hrs by proteome analysis relative to control; summary of the method: as §1
THP-1 [21] = test: Effect on CUL7 protein expression in human THP1 cells at 10 uM after 24 hrs by proteome analysis relative to control; summary of the method: as §1
THP-1 [22] = test: Effect on HIST1H2AB protein expression in human THP1 cells at 10 uM after 24 hrs by proteome analysis relative to control; summary of the method: as §1
THP-1 [23] = test: Effect on MCM8 protein expression in human THP1 cells at 10 uM after 24 hrs by proteome analysis relative to control; summary of the method: as §1
THP-1 [24] = test: Effect on DNAH9 protein expression in human THP1 cells at 10 uM after 24 hrs by proteome analysis relative to control; summary of the method: as §1
THP-1 [25] = test: Effect on MAGEBS protein expression in human THP1 cells at 10 uM after 24 hrs by proteome analysis relative to control; summary of the method: as §1
THP-1 [26] = test: Effect on of ABCA1 protein expression in human THP1 cells at 10 uM after 24 hrs by proteome analysis relative to control

C/C=C(/C)C(=O)OC[C@H]1[C@@H](Cc2ccc(OC)c(OC)c2)CO[C@@H]1c1ccc(OC)c(OC)c1
fold change (FC) (THP-1 [1]): 1.7
fold change (FC) (THP-1 [2]): 1.7
fold change (FC) (THP-1 [3]): 1.6
fold change (FC) (THP-1 [4]): 1.6
fold change (FC) (THP-1 [5]): 1.6
fold change (FC) (THP-1 [6]): 1.6
fold change (FC) (THP-1 [7]): 1.6
fold change (FC) (THP-1 [8]): 1.6
fold change (FC) (THP-1 [9]): 1.6
fold change (FC) (THP-1 [10]): 1.5
fold change (FC) (THP-1 [11]): 1.5
fold change (FC) (THP-1 [12]): 1.5
fold change (FC) (THP-1 [13]): 1.5
fold change (FC) (THP-1 [14]): 1.5
fold change (FC) (THP-1 [15]): 0.7
fold change (FC) (THP-1 [16]): 0.6
fold change (FC) (THP-1 [17]): 0.6
fold change (FC) (THP-1 [18]): 0.6
fold change (FC) (THP-1 [19]): 0.6
fold change (FC) (THP-1 [20]): 0.6
fold change (FC) (THP-1 [21]): 0.6
fold change (FC) (THP-1 [22]): 0.6
fold change (FC) (THP-1 [23]): 0.5
fold change (FC) (THP-1 [24]): 0.4
fold change (FC) (THP-1 [25]): 0.4
fold change (FC) (THP-1 [26]): 1.1
